Screening data deposited in PubChem BioAssay by several laboratories.
Hits are enriched below; roughly 1.3% of the tested compounds scored in any of these assays.
EP2 mod = EP2 receptor modulators, cAMP readout, primary screen, cell-based, HTRF cAMP, PGE2 stimulation; Prostaglandin E2 receptor EP2 subtype (Homo sapiens), P43116; EP2-expressing cells, cAMP HTRF FRET, PGE2 co-stimulation; induction, % at 25 µM; 0.83% of 260,000 active; AID 940, 2007;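 active = compounds whose cAMP rise, as percent of the full-agonist control response, exceeds 60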;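 also: rat C6 glioma line stably carrying human EP2 under a CMV promoter; the protocol text gives 20 µM as final concentration; 100% = response of wells given 1 µM PGE2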
EP2 antag = human EP2 receptor antagonists, primary screen, TR-FRET cAMP, C6 glioma cells; C6 glioma cells expressing human EP2; cells stimulated with saturating PGE2; inhibition, % at 25 µM; 0.52% of 260,000 active; AID 1422, 2008;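 active = percent inhibition above 40 after rounding to a whole number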;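 also: rat C6 glioma host cells with rolipram phosphodiesterase inhibitor present; the protocol text gives 20 µM as final concentration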
Furin inhibitor = human furin inhibitors, primary screen, biochemical, fluorescence intensity | P09958 | purified furin, fluorogenic substrate cleavage | inhibition, % at 20 µM or 30 µM | 0.061% of 220,000 active | AID 463115, 2010; in the data active = inhibition above about 25%
NR2E3 ag-1 = NR2E3 agonists in two-hybrid cells, primary screen, cell-based, luminescence, CHO-S, Gal4-NCOR/VP16-NR2E3. luciferase. Photoreceptor-specific nuclear receptor (Homo sapiens), Q9Y5X4. inhibition of corepressor binding, % at 3.98 µM. 0.35% of 360,000 active;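 active = inhibition above the mean of all tested compounds plus 3 SD, cut at about 70% in these data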;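 also: 0% = DMSO with NR2E3 transfected cells and 100% = cells lacking NR2E3 construct; higher means lower luciferase signal from less NR2E3 corepressor binding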
Target sequence (Q9Y5X4 whole entry, looked up, the tested form may be a part): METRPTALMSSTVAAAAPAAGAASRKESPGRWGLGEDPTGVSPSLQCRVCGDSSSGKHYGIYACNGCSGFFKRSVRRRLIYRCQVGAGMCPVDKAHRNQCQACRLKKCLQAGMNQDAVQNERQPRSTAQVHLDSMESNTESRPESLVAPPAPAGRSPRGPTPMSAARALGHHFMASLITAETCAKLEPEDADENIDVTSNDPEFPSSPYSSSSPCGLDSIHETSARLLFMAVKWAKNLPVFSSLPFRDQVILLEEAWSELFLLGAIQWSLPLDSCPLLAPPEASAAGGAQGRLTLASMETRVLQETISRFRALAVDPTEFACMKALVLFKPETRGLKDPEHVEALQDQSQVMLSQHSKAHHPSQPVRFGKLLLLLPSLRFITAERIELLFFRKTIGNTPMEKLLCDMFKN
NR2E3 ag-2 = inhibitors of NR2E3-RetCOR corepressor binding, primary screen, NR2E3 agonist project, biochemical, TR-FRET, GST-NR2E3, biotin-RetCOR; Photoreceptor-specific nuclear receptor (Homo sapiens), Q9Y5X4; 1536-well; inhibition of corepressor binding, % at 4.78 µM; 0.12% of 320,000 active;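 active = percent inhibition above the cutoff of mean plus 3 SD of all tested compounds, set per screening campaign, cut at about 20% in these data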;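 also: 0% = DMSO wells and 100% = biotin wells as full block of FRET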
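Test system – NR2E3–RetCOR corepressor complex · Quantity – NR2E3 fusion 1.35 nM · Buffer or medium – Tris pH 7.5 · Incubation – Compound–protein incubation for 5 h at 4 °C · Technique – TR-FRET, Eu(K)-anti-GST donor, streptavidin-D2 acceptor, ex 340, em 617/671 nm · Evaluation – percent inhibition of 671/617 nm emission ratio versus biotin and DMSO controls · Plate – 1536-well format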
GASC-1 inh = inhibitors of GASC-1 histone demethylase, primary screen, biochemical, fluorescence, DELFIA europium. GST-JMJD2C(1-420) H3K9me3 demethylation. Lysine-specific demethylase 4C (Homo sapiens), Q9H3R0. 0.069% of 330,000 active. inhibition, % at 2.35 µM;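 active = more than half of a compound's replicate wells show inhibition beyond 50%, single wells judged on their own value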;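 also: signal counts dimethyl H3K9 product captured on neutravidin plate; 0% = median of DMSO wells and 100% = 0.3 times that DMSO median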
NR2E3 ag confirm = NR2E3 agonist confirmation in cells, cell-based, luminescence, CHO-S two-hybrid; shares compounds with NR2E3 ag-1; CHO-S mammalian two-hybrid NR2E3-NCOR, luciferase luminescence; inhibition, % at 3.98 µM; 51% of 2,300 active; AID 624378, 2012;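 active = average inhibition above a cutoff equal to the mean inhibition of all tested compounds plus one SD, cut at about 70% in these data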;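 also: 0% = DMSO in NR2E3 cells and 100% = DMSO in cells lacking NR2E3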
VP16 counter = GAL4-VP16 reporter modulators, confirmation, counter-screen for NR2E3 agonist project, cell-based, luminescence, CHO-S, high throughput; shares compounds with NR2E3 ag-1; CHO-S GAL4-VP16 luciferase reporter; inhibition, % at 3.98 µM; 29% of 2,300 active; AID 624379, 2012;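 active = mean inhibition above a cutoff equal to the average over all tested compounds plus one standard deviation, cut at about 70% in these data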;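 also: luciferase from a UAS reporter driven by GAL4-VP16 transactivation; 0% = DMSO with VP16-transfected cells and 100% = DMSO with cells lacking VP16; higher means less reporter light so more repression of VP16 activity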
An asterisk follows results filed as active; ? = inconclusive; / = no result given.

SMILES	EP2 mod	EP2 antag	Furin inhibitor	NR2E3 ag-1	NR2E3 ag-2	GASC-1 inh	NR2E3 ag confirm	VP16 counter
COc1ccc(-c2cc(C)nc(N)c2C#N)cc1	-25.9	10.8	/	/	/	/	/	/
CNc1nc(-c2ccc(S(=O)(=O)N3CCCCC3)cc2)cs1	/	/	/	53.8	7.1	-18.9	-27.3	-6.6
COc1ccc(-n2c(C)cc(C(=O)CSc3ccc(NC(C)=O)cc3)c2C)cc1	18.3	18.1	-25.8	-78.4	-1.3	-2.2	/	/
O=C(NC(Nc1nc2ccc([N+](=O)[O-])cc2s1)(C(F)(F)F)C(F)(F)F)c1cccnc1	-5.7	6.3	-11.3	101.3*	0.2	5.3	98.0*	89.0*
c1ccc(Sc2ncnc3ccccc23)cc1	19.9	5.4	-5.8	-17.5	-2.9	6.9	/	/
CC(=O)N1c2ccc(S(=O)(=O)NCC3CCC(C(=O)Nc4cc(C)ccn4)CC3)cc2CC1C (stereo unspecified)	/	/	/	48.0	1.0	23.6	51.6	39.9
CCCCOc1ccc(-c2n[nH]c(=S)n2Cc2ccccc2)cc1	/	/	/	-2.4	-2.6	-8.7	/	/
CNc1cc(C)nc(-n2nc(C)cc2C)n1	27.5	16.6	-23.9	-14.2	-1.9	-6.4	/	/
CC1CCCN(c2nc3c(c(=O)[nH]2)CCN(Cc2ccc4nccnc4c2)C3)C1 (stereo unspecified)	-4.7	14.1	/	/	/	/	/	/
CCC(CC)N1CCN(S(=O)(=O)c2ccccc2)CC1	-0.9	13.8	/	/	/	/	/	/
Cc1cc(=O)c2cccc(Br)c2[nH]1	32.6	24.2	-11.6	4.6	-0.4	-2.6	/	/
CC(C)C(=O)N1CCC[C@@H](Cn2nc(-c3cccs3)ccc2=O)C1	-55.5	3.8	/	/	/	/	/	/
CC(=O)OCC(=O)[C@H]1CCC2C3CCC4=CC(=O)CC[C@]4(C)C3CC[C@@]21C (stereo partly specified)	7.2	8.8	/	/	/	/	/	/
O=C(Nc1nc(-c2ccccc2)cs1)c1ccccc1NS(=O)(=O)c1ccc(F)cc1	-28.9	15.8	-8.2	95.3*	3.9	11.6	99.0*	85.3*
COc1ccc(-c2c(C)nn3c(NCC4CCCO4)cc(C)nc23)cc1 (stereo unspecified)	-48.9	/	/	/	/	/	/	/
COc1ccc(N2CCN(C(c3ccccc3F)c3nnnn3CC3CCCO3)CC2)cc1 (stereo unspecified)	3.5	10.6	/	/	/	/	/	/
O=C(O)C1CCCCC1C(=O)Nc1ccc2c(c1)OCCO2 (stereo unspecified)	-14.3	17.3	-20.8	62.8	3.5	?	6.4	-14.7
CN(CCOc1ccc(Cl)cc1)C(=O)c1cccc(S(=O)(=O)N2CCN(c3ccccc3)CC2)c1	/	/	/	84.6*	/	/	92.5*	81.2*
CN(Cc1ccccc1)C(=O)NC1CCCCC1	31.0	4.1	-9.0	1.2	-3.6	-4.5	/	/
Cc1nc2c(-c3ccc(F)cc3)cnn2c(N)c1-c1ccccc1	/	/	/	77.3*	1.8	-13.9	47.6	12.2
Cc1sc2nc(CN3CCOCC3)nc(Cl)c2c1C	40.2	5.5	-12.6	-6.8	1.8	4.5	/	/
CCOc1cc(CNc2ccc3c(c2)OCCO3)cc(Br)c1OC	15.7	2.0	-2.0	45.6	2.6	-0.3	/	/
COc1ccc(-c2nnc(NC(=O)COc3ccc(C(C)C)cc3)s2)cc1OC	7.1	4.4	/	/	/	/	/	/
CCOC(=O)C1=C[C@@H](C2CCCCC2)N(S(=O)(=O)c2ccc([N+](=O)[O-])cc2)[C@H]1c1ccccc1	/	/	/	74.3*	/	/	51.8	43.0
CC1C(=O)N(Cc2cn(CCC3OCCCO3)nn2)CCS(=O)(=O)N1Cc1ccc(-c2ccc(Cl)c(Cl)c2)cc1 (stereo unspecified)	/	/	/	68.3	/	/	93.2*	77.3*
